Data on twelve compounds can be found in ChEMBL document CHEMBL1938233, “2-Oxo-N-aryl-1,2,3,4-tetrahydroquinoline-6-sulfonamides as activators of the tumor cell specific M2 isoform of pyruvate kinase” (Bioorg Med Chem Lett, 2011).

Broadly, the Papp A→B is how fast a substance crosses the layer from the apical side. One may read the Papp B→A as the apparent permeability from the basolateral to the apical side of a cell layer. For orientation: Emax means the greatest response seen or fitted, relative to the assay's reference. As usually defined, the EC50 is the midpoint of the concentration-response curve.

Structures are written as SMILES. Activity calls are given as the source filed them. No cut-off for these calls is given here. A value given as a limit tells only on which side of the number the result lay.

The test system of data set [1] is Liver microsomes. Put plainly: Half life in human liver microsomes at 2 uM after 2 mins by LC/MS/MS analysis. The data set is classed as ADME, Microsome. On the technique in general: Liver microsomes are a subcellular fraction often used to study metabolism.
The subject of data set [2] is Liver. Put plainly: Half life in mouse liver microsomes at 2 uM after 2 mins by LC/MS/MS analysis. The data set is classed as ADME, Microsome.
Data set [3] can be described thus: Apparent permeability from apical to basolateral side of human Caco2 cells at pH 7.4 after 2 hrs by LC/MS/MS analysis. In kind it is ADME, cell-based. To be noted: Caco-2, pH 7.4.
Data set [4] is described as follows: Apparent permeability from basolateral to apical side of human Caco2 cells at pH 7.4 after 2 hrs by LC/MS/MS analysis. The data set is classed as ADME, cell-based. Conditions: Caco-2, pH 7.4. A general note: Caco-2 monolayers are a common model of the intestinal barrier.
In data set [5] the target is Pyruvate kinase PKLR (Homo sapiens) (UniProt P30613). Put plainly: Activation of PKLR assessed as ATP product formation at 57.5 uM after 1 hr by luminescent pyruvate kinase-luciferase coupled assay.
Data set [6] concerns the target T1, Pyruvate kinase PKM (Homo sapiens, UniProt P14618). Put plainly: Activation of human PKM2 assessed as ATP product formation at 57 µM after 1 hr by luminescent pyruvate kinase-luciferase coupled assay.
Target sequence in this assay (P14618 2-531 limits assumed): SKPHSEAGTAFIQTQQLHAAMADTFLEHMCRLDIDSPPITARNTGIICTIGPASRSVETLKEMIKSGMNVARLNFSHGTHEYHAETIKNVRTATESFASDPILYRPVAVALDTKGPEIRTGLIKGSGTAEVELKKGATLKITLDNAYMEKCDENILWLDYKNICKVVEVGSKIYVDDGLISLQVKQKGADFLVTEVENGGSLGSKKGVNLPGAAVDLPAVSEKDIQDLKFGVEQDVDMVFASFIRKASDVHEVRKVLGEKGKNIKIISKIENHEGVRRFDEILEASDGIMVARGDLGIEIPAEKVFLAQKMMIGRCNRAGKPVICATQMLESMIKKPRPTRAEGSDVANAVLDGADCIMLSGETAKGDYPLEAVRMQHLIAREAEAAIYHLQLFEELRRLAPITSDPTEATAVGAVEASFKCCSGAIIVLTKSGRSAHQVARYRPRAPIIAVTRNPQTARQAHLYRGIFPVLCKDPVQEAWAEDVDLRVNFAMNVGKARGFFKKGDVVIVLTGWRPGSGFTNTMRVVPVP
For data set [7], the system named is Caco-2. The experiment in a line: Efflux ratio of permeability from basolateral to apical side over apical to basolateral side in human Caco2 cells at pH 7.4 after 2 hrs by LC/MS/MS analysis. To be noted: caco-2, pH 7.4, 2 h.
Data set [8] has as its target T1, Pyruvate kinase PKM. Put plainly: Activation of human PKM2 assessed as ATP product formation after 1 hr by luminescent pyruvate kinase-luciferase coupled assay. An outline of the steps: (§1)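 Luminescent pyruvate kinase–luciferase coupled assay. AC50 is the mean of three separate experiments. Maximum response is % activation at 57 μM compound, normalized as described in the supporting information.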
Target sequence in this assay (P14618 whole entry): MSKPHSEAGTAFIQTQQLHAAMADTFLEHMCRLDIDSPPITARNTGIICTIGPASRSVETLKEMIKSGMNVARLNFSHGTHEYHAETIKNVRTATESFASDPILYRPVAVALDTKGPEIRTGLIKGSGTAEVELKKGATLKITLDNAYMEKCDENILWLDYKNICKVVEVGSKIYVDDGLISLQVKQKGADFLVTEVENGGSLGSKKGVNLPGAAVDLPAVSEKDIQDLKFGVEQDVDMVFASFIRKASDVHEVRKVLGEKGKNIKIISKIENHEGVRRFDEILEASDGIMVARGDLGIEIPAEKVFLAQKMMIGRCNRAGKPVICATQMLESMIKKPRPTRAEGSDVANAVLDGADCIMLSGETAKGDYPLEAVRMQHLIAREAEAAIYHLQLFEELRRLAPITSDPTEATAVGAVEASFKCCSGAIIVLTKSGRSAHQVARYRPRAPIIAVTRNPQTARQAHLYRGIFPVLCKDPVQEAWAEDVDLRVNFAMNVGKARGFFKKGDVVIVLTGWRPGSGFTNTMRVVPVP

The target of data set [9] is T1, Pyruvate kinase PKM. Put plainly: Activation of human PKM2 assessed as ATP product formation at 57 uM after 1 hr by luminescent pyruvate-kinase luciferase coupled assay. An outline of the steps: as §1
Target sequence in this assay (P14618 2-531 limits assumed): as the sequence (P14618 2-531 limits assumed) above
Data set [10] is described as follows: Aqueous kinetic solubility of the compound in PBS buffer. The data set is classed as physicochemical.
Data set [11] deals with T1, Pyruvate kinase PKM. The experiment in a line: Activation of human PKM2 assessed as reduction in Km for PEP at 10 uM by after 6 mins by fluorescent pyruvate kinase-lactate dehydrogenase coupled assay. An outline of the steps: (§2)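 PK–LDH coupled kinetic assay run at about 22 °C with 10 nM PKM2, 200 mM KCl and 15 mM MgCl2. Either ADP or PEP was held at 4.0 mM while the other substrate was varied. Initial velocity (pmol/min) was measured with and without compound at 10 μM.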
Target sequence in this assay (P14618 2-531 limits assumed): as above

In data set [12] the target is T1, Pyruvate kinase PKM. The experiment in a line: Activation of human PKM2 assessed as effect on Km of ADP at 10 uM by after 6 mins by fluorescent pyruvate kinase-lactate dehydrogenase coupled assay. An outline of the steps:
as §2
Target sequence in this assay (P14618 2-531 limits assumed): as above

Chain of Pyruvate kinase PKLR (Homo sapiens) (P30613 whole entry, looked up): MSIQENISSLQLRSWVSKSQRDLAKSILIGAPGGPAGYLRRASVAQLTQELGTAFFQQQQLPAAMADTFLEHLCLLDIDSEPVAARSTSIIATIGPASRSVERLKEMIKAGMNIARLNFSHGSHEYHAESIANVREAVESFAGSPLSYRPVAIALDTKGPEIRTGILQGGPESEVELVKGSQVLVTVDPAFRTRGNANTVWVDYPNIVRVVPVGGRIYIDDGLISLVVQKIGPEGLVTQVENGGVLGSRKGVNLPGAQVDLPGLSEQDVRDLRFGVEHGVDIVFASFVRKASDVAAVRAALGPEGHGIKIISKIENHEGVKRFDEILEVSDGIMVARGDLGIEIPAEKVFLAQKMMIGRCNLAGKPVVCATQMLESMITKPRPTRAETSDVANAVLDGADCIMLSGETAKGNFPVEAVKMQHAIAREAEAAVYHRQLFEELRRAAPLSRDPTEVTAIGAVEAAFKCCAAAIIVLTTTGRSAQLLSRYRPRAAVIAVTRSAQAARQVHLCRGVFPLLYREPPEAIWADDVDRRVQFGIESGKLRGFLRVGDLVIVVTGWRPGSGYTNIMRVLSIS

For the compound `C[C@@H](CO)Nc1cc2c(cc1S(=O)(=O)Nc1ccc(F)c(Cl)c1)CCC(=O)N2`, the t1/2 in [1] came to 78.8 min; in [2], 36.3 min. For the same compound, the Papp A→B at 2 h in data set [3] came out at 1.61 ×10⁻⁶ cm/s. For the same compound, the Papp B→A at 2 h in data set [4] worked out at 17.5 ×10⁻⁶ cm/s. Besides, the Activity in data set [5] is under 25%. Moreover, in data set [6], the Emax is 92%. For the same compound, the Ratio in data set [7] is recorded as 10.91.
Turning to `Cc1ccc(NS(=O)(=O)c2cc3c(cc2N(C)C)NC(=O)CC3)cc1C`, the t1/2 in data set [1] came out at 19.4 min; in data set [2], 21.7 min. Moreover, the Emax in data set [6] stood at 129%.
Regarding `Cc1ccc(NS(=O)(=O)c2cc3c(cc2N[C@@H](C)CO)NC(=O)CC3)cc1Cl`, in data set [8], the EC50 came out at 60 nM. The t1/2 in data set [1] worked out at 30.4 min; in data set [2], 22.9 min. For the same compound, in [3], the Papp A→B at 2 h turned out to be 1.13 ×10⁻⁶ cm/s. For the same compound, in [4], the Papp B→A at 2 h came out at 11.9 ×10⁻⁶ cm/s. Also, the Activity in data set [5] is under 25%. Besides, the maximal response (Emax) in data set [6] turned out to be 96%. Further, the Ratio in data set [7] is recorded as 10.51.
As to `O=C1CCc2cc(S(=O)(=O)Nc3cccc(Cl)c3)ccc2N1`, the EC50 in data set [8] stood at 410 nM. The Emax in data set [9] is 104%.
On to `Cc1ccc(NS(=O)(=O)c2ccc3c(c2)CCC(=O)N3)cc1Cl`, for which the EC50 in [8] was determined as 100 nM. For the same compound, in data set [9], the Emax turned out to be 104%.
For `Cc1ccc(NS(=O)(=O)c2cc3c(cc2NC(C)CO)NC(=O)CC3)cc1C` (racemic), the EC50 in [8] was determined as 230 nM. Also, the Kinetic_solubility in [10] was over 120 µM. Further, the Emax in [6] was found to be 124%.
As to `Cc1ccc(NS(=O)(=O)c2cc3c(cc2F)NC(=O)CC3)cc1C`, the t1/2 in data set [1] is given as 16.5 min; in [2], 34.3 min. The Emax in data set [6] came out at 101%.
For the compound `CNc1cc2c(cc1S(=O)(=O)Nc1ccc(C)c(C)c1)CCC(=O)N2`, the t1/2 in data set [1] is on record as 19.7 min; in data set [2] it was 19.1 min. Besides, in data set [6], the Emax was 102%.
As for `Cc1ccc(NS(=O)(=O)c2ccc3c(c2)CCC(=O)N3)cc1C`, the EC50 in [8] was 790 nM. Moreover, the t1/2 in data set [1] amounted to 6 min; in [2] it was 17.3 min. In addition, the Papp A→B at 2 h in data set [3] was 14.9 ×10⁻⁶ cm/s. In addition, the Papp B→A at 2 h in data set [4] was found to be 12.2 ×10⁻⁶ cm/s. Further, in [5], the Activity was under 25%. Moreover, the Ratio in data set [7] came to 0.82.
Take `O=C1CCc2cc(S(=O)(=O)Nc3cccc(F)c3)ccc2N1`: the EC50 in data set [8] was found to be 790 nM. In addition, the Emax in [9] amounted to 101%.
Consider `Cc1ccc(NS(=O)(=O)c2cc3c(cc2F)NC(=O)CC3)cc1Cl`, for which the results for the t1/2 in data set [1] and in [2] were 22.9 min and 54.1 min, respectively. The Papp A→B at 2 h in data set [3] is 6.22 ×10⁻⁶ cm/s. For the same compound, the Papp B→A at 2 h in [4] stood at 6.24 ×10⁻⁶ cm/s. Also, the Emax in data set [6] was determined as 112%. Moreover, in [7], the Ratio is recorded as 1.
`O=C1CCc2cc(S(=O)(=O)Nc3ccc(F)c(Cl)c3)c(F)cc2N1`: the EC50 in data set [8] came to 90 nM. The outcome in data set [11] was Active. Further, in data set [12], the outcome was inactive. In addition, the results for the t1/2 in data set [1] and in data set [2] were 277.2 min and 117.5 min, respectively. Besides, the apparent permeability from apical to basolateral (Papp A→B) at 2 h in data set [3] is 9.38 ×10⁻⁶ cm/s. In data set [4], the Papp B→A at 2 h is 7.91 ×10⁻⁶ cm/s. Moreover, the Activity in data set [5] is under 25%. For the same compound, in data set [6], the Emax turned out to be 88%. The Ratio in [7] is reported as 0.84.
